CSN deneddyl inh – CSN deneddylation inhibition. Q92905. Purified CSN, SCF-Nedd8-OG deneddylation, fluorescence polarization. inhibition, % at 12.5 µM. 360,000 tested, 0.38% active;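 active = pattern-corrected inhibition above about 35%, with an unprinted fluorescence ratio check between 0.5 and 1.5, limit read from the data, passing the limit was not always enough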;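 note: 0% = enzyme with substrate and 100% = substrate without enzyme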
Target sequence (Q92905 whole entry, looked up, one chain of several): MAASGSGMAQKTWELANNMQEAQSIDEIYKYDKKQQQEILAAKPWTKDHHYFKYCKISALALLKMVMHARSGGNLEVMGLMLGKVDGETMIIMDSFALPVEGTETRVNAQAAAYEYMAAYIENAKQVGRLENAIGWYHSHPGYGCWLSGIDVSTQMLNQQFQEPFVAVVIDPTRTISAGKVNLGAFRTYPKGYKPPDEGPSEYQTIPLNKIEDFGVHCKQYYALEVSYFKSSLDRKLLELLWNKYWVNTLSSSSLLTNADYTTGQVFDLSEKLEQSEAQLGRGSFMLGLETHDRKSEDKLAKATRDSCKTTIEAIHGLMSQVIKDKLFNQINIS
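Material: purified human Csn5 enzyme expressed in HEK293T cells / Medium: Tris buffer pH 7.5, NaCl, DTT, Tween-20, trehalose, ovalbumin / Compound dosing: 12.5 µM single point / Schedule: 90 min incubation of compound, enzyme and substrate at room temperature / Signal: fluorescence polarization of the substrate / Control set: no-enzyme wells high, enzyme-with-substrate wells low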
SUMO1 PPI mod – alters human SUMO1 binding to SIM partners | P63165 | SUMO1 binding to a labelled peptide, TR-FRET, 1 h | inhibition, % at 20 µM | 360,000 tested, 0.33% active; in the data active = inhibition above about 37%
Target sequence (P63165 whole entry, looked up): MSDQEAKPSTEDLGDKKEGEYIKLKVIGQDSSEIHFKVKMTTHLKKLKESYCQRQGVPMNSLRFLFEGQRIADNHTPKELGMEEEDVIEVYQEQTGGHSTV
STEP block – inhibitors of human striatal-enriched phosphatase STEP. P54829. recombinant STEP, OMFP fluorogenic substrate, fluorescence. inhibition, % at 20 µM. 360,000 tested, 0.25% active;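 active = inhibition at 20 µM, scaled per plate between control wells, above about 37%, limit read from the data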;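 note: 0% = DMSO with enzyme and substrate and 100% = substrate only without enzyme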
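Test system: STEP tyrosine phosphatase / Reagent: OMFP at 25 µM / Doses: 20 µM, 1% DMSO / Read-out: percent inhibition scaled to no-enzyme and uninhibited-enzyme controls, plate-pattern corrected / Detection: FITC-channel fluorescence of OMFP product / Medium: Bis-Tris buffer pH 6.0, 2.5 mM DTT, 0.005% Tween 20 / Schedule: 20 min at room temperature, dark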
LMPTP inh – LMPTP (human) inhibition. recombinant LMPTP-A, OMFP fluorogenic substrate, fluorescence intensity. inhibition, % at 20 µM. 360,000 tested, 0.22% active. AID 651560;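 active = compounds that cut the enzyme signal by at least half of the control window in the single-dose screen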;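 note: plate controls were DMSO wells with enzyme plus substrate for no effect and substrate without enzyme for full effect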
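Assay system: LMPTP-A enzyme. Input: 0.625 nM LMPTP-A final. Probe or stimulus: 400 µM OMFP. Compound dosing: single 20 µM dose. Schedule: 50 min dark incubation at room temperature. Detection: fluorescence intensity of OMFP turnover product. Read-out: percent inhibition versus substrate-only and uninhibited controls. Benchmarks: no-enzyme low control, uninhibited high control.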
Scp-1 inhibitor – inhibitors of human Scp-1 phosphatase; Q9GZU7; Recombinant Scp1, phosphopeptide, malachite green phosphate absorbance; inhibition, % at 20 µM; 340,000 tested, 0.88% active;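 active = inhibition above about 50% at 20 µM, limit read from the data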;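 note: plate controls were DMSO wells with enzyme for no effect and wells lacking enzyme for full effect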
Target sequence (Q9GZU7 76-261 limits assumed): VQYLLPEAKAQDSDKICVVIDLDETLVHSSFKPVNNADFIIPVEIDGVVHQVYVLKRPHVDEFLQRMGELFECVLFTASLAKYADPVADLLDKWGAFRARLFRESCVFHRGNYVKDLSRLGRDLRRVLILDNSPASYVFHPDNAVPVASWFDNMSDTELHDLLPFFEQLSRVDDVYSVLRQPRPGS
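Test system – truncated SCP-1 phosphatase (76-261aa) · Reagent – Phosphorylated 17-residue peptide substrate · Incubation – 45 min room-temperature reaction, 5 min colour, 30 min stabiliser · Detection – colorimetric phosphate reagent with accelerator and stabiliser, absorbance at 630 nm · Measure – % inhibition at 20 µM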
DNMT1 inh – inhibitors of human DNMT1; DNMT1 molecular beacon, Hinp1I cleavage, fluorescence; inhibition (reported as % activation of signal), % at 10 µM; 360,000 tested, 0.83% active; in the data active = inhibition above about 50%
STEP conf – STEP (human) phosphatase inhibition, single concentration confirmation; shares compounds with STEP block; recombinant STEP, OMFP fluorogenic substrate, fluorescence; inhibition, % at 20 µM; 520 tested, 32% active; call rule not given here;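 note: 0% = enzyme with substrate plus DMSO and 100% = substrate without enzyme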
Numbers without * were called inactive; · = no result given. An excerpt weighted towards active compounds, which were near 2% of everything screened.

SMILES	CSN deneddyl inh	SUMO1 PPI mod	STEP block	LMPTP inh	Scp-1 inhibitor	DNMT1 inh	STEP conf
O=C(c1ccc(Cl)cc1)C1CCN(C(=O)c2ccc(F)cc2)CC1	-1	3	1	2	-7	-1	·
Cc1ccc(C(=O)n2c(-c3ccccc3)cnc2SCC(=O)Nc2ccccc2)cc1	6	3	73*	2	0	12	2
N#Cc1cnc(SCC(=O)NNC(=O)COc2cccc3ccccc23)nc1N	1	10	100*	15	0	-6	1
COc1cc(C(=O)COC(=O)c2ccc3c(c2)OCCO3)cc(OC)c1OC	-1	0	0	0	·	2	·
CCOc1ccc(CN2CCN(CCCc3ccccc3)CC2CCO)cc1 (stereo not drawn)	5	2	1	-3	26	4	·
CNc1ccc(Br)cc(C(=O)/C=C/c2cc(OC)ccc2OC)c1=O	16	11	6	13	-7	14	·
Cc1ccc(C)c(OCC(=O)Nc2ccc(C(=O)O)cc2NC(=O)COc2cc(C)ccc2C)c1	3	1	-3	-1	-6	-2	·
COc1ccc(NC(=S)N(CCCN2CCC(C)CC2)Cc2cccs2)cc1Cl	7	-2	56*	0	-4	-3	27*
COc1cc(/C=C2/SC(=S)N(CC(=O)O)C2=O)ccc1OCC(=O)Nc1ccc(C)c(C)c1	30	11	91*	-1	·	1	56*
Cn1c(-c2ccc(Cl)nc2)nc2cc(Cl)ccc21	5	8	2	0	-9	-5	·
N#Cc1ccc(C(=O)N2CCC3CC2c2cc(-c4ccccc4)ccc23)cc1 (stereo not drawn)	2	8	70*	2	-8	1	21
Cc1ccc(S(=O)(=O)CCC(=O)OCC(=O)Nc2cc(F)ccc2C)cc1	-1	-12	0	2	-2	-1	·
CSc1ccc(C(=S)N2CCN(CCO)CC2)cc1	4	0	54*	0	-3	-3	29
O=C(N/N=C/c1cc2c(cc1Br)OCO2)c1ccccn1	0	-27	1	-1	-5	3	·
NS(=O)(=O)c1ccc(NC(=S)NC2CCCCC2)cc1	7	0	60*	0	1	0	24
Cn1nc(C(=O)NNC(=O)C2CSC3(C)CCC(=O)N23)c2ccccc2c1=O (stereo not drawn)	-12	-1	8	0	-6	0	·
O=C(NC1CC1)C1CC(=O)N(c2ccc(F)cc2)C1 (stereo not drawn)	2	2	0	-2	-9	1	·
Oc1ccccc1-c1nc(NC2CCCC2)c2ccccc2n1	0	-5	1	9	-22	-3	·
Cc1cc([N+](=O)[O-])c2[nH]c(C(=O)N/N=C/c3ccccc3C(=O)O)c(-c3ccccc3)c2c1	2	5	73*	0	2	1	24
Cc1cccc(C)c1NC(=O)/C(C#N)=C/c1ccc(-c2ccc(C(=O)O)cc2)o1	0	-17	7	1	34	16	·
O=C(NCCCn1ccnc1)C(Cc1ccccc1)N1C(=O)c2ccccc2C1=O (stereo not drawn)	6	-7	48*	-1	0	1	36*
COC(=O)C1CCN(S(=O)(=O)c2c[nH]c(=O)[nH]c2=O)CC1	-1	-3	2	-1	·	0	·
COc1ccc(-c2nnnn2-c2ccc(F)cc2F)cc1	7	2	0	-2	-1	0	·
COc1ccc(/C=C2\SC(=S)N(CCCC(=O)Nc3ccc(O)cc3)C2=O)cc1	2	-25	-3	0	-11	-14	·
O=C(Nc1ccc2c(c1)OCO2)c1ccc(N2CCCC2)c([N+](=O)[O-])c1	-6	-15	-2	3	-1	-8	·
SMILES	CSN deneddyl inh	SUMO1 PPI mod	STEP block	LMPTP inh	Scp-1 inhibitor	DNMT1 inh	STEP conf
Cc1csc(=O)n1CCC(=O)OCC(=O)NNC(=O)c1ccc(Cl)cc1	-1	3	49*	0	4	-4	2
Cc1ccc(NC(=S)N(CCN(C)C)Cc2cccs2)c(C)c1	-4	0	72*	-2	-9	1	42*
CC1CCN(c2nc(/C=C/c3ccccc3)nc3ccccc23)CC1	1	-1	3	18	18	1	·
C[C@H](O)CNC(=O)c1[nH]cnc1C(=O)Nc1ccc(CNC(=O)OC(C)(C)C)cc1	-2	-4	0	-2	·	9	·
N/C(=N\OC(=O)CCCc1ccccc1)c1ccccc1	1	7	-2	2	-6	3	·
CCOc1cc(C(=O)NCCC(=O)N2CCC3(CC2)NCCc2[nH]cnc23)cc(OCC)c1OCC	3	4	45*	-2	-6	0	3
COc1ccccc1NS(=O)(=O)c1cc(NC(=S)NCCN2CCOCC2)ccc1N1CCOCC1	-9	3	91*	0	-5	0	69*
O=C(Nc1cccc2c(=O)[nH][nH]c(=O)c12)c1ccc([N+](=O)[O-])cc1	1	6	57*	21	·	30	47*
CCCn1c(=O)c2sccc2n2c(CCCC(=O)NCc3cccnc3)nnc12	1	4	-3	-1	-6	1	·
COc1ccc(NC(=S)NCCN2CCC(C)CC2)cc1Cl	2	-1	90*	-1	-4	-43	79*
Cc1ccc(NC(=S)NCC2CCN(C(C)c3ccccc3)C2)cc1 (stereo not drawn)	-1	0	47*	1	-10	0	10
COCCn1c(C)cc(C(=O)CN2C(=O)NC3(CCCCCC3)C2=O)c1C	-3	-6	0	-1	-5	0	·
CC(C)(C)c1ccc(S(=O)(=O)N2CCN(c3ccccn3)CC2)cc1	1	1	0	0	-5	0	·
CNC(=O)c1c(NC(=O)CCS(=O)(=O)c2ccc(C)cc2)sc2c1CCN(C(=O)OC)C2	0	3	-1	-2	-1	0	·
COc1ccc(NC(=S)NCCCN2CCCC2)cc1Cl	1	-7	90*	-2	-17	0	41*
COc1cc(C(=O)NNC(=O)C2CC=CCC2C(=O)O)cc(OC)c1OC (stereo not drawn)	-17	3	119*	1	-5	2	10
CCOc1ccc(OCC)c(S(=O)(=O)n2cnc(C)c2)c1	1	1	0	0	-2	-3	·
O=C(Nc1nnc(-c2ccc(Cl)cc2)o1)c1nc2ccccc2s1	6	7	72*	15	-10	-12	5
S=C(NCCCN1CCOCC1)Nc1ccc(Cl)cc1Cl	-4	-2	42*	-8	-13	1	9
COc1cc(O)oc1C=Nc1ccc(C(=O)O)cc1	-3	-9	-1	-1	-1	-2	·

Screens from PubChem.
